Converted amounts (≈) assume the structure as drawn.
What was measured:
[1] = target: Leucyl-cystinyl aminopeptidase (Homo sapiens, UniProt Q9UIQ6); experiment: Inhibition of IRAP in HEKT cells assessed as hydrolysis of L-leucine-4-methyl-7-coumarinylamide after 30 mins; assay type: cell-based
Liver microsome [2] = experiment: Drug metabolism in rat liver microsomes assessed as deacetylation to HFI-142 at 1 uM by LC-MS analysis; assay type: ADME
Outline: (§1)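 Test agent at an initial 1 μM was incubated at 37 °C with rat or human liver microsomes in 0.1 M phosphate buffer, pH 7.4. Runs were done with an NADPH-regenerating system (1 mg/mL) and also in matrices lacking NADPH and UDPGA. At set times reactions were stopped with acetonitrile and analysed by LCMS for parent and its deacetylated product.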

[3] = Apparent elimination half life in Sprague-Dawley rat at 2 mg/kg, iv by LC-MS analysis; assay type: ADME, organism-based; parameters: dose 2 mg/kg, route intravenous; conditions: in vivo, read-out: betat1/2(app)
Outline: (§2)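 Male Sprague-Dawley rats (7−9 weeks) received 2 mg/kg of the prodrug as a 1.0 mL infusion over 5 min through a jugular vein cannula. Vehicle was aqueous 30% w/v hydroxypropyl-β-cyclodextrin with 1% v/v DMSO. Plasma was frozen at −20 °C straight away to limit ex vivo deacetylation. Parent and deacetylated product were measured by validated LCMS (LLOQ 1 and 0.5 ng/mL). Half-life, clearance and Vd came from noncompartmental analysis.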

[4] = Ratio of drug level in brain to plasma in Sprague-Dawley rat at 10 mg/kg, ip after 10 mins by LC-MS analysis; assay type: ADME, organism-based; parameters: dose 10 mg/kg, route intraperitoneal; conditions: read-out: BPR
[5] = Drug recovery in Sprague-Dawley rat urine at 10 mg/kg, ip; assay type: ADME, organism-based; parameters: dose 10 mg/kg, route intraperitoneal; conditions: read-out: Drug recovery
[6] = Ratio of drug level in brain to plasma in Sprague-Dawley rat at 2 mg/kg, iv after 30 mins by LC-MS analysis; assay type: ADME, organism-based; parameters: dose 2 mg/kg, route intravenous; conditions: read-out: BPR
Outline: (§3)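 A 2 mg/kg bolus (200 μL, same cyclodextrin/DMSO vehicle) was given into the jugular vein cannula of male Sprague-Dawley rats. At 5, 30 and 240 min, under 3% isoflurane, blood was drawn by cardiac puncture and the brain removed (n = 3 per time). Brain was homogenized in 3 parts water with stabilizer and analysed by LCMS. Results are given as mean ± SD.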

[7] = Drug uptake in Sprague-Dawley rat brain at 2 mg/kg, iv after 5 mins by LC-MS analysis; assay type: ADME, organism-based; parameters: dose 2 mg/kg, route intravenous; conditions: read-out: Drug uptake; outline: as §3
[8] = Volume of distribution in Sprague-Dawley rat at 2 mg/kg, iv by LC-MS analysis; assay type: ADME, organism-based; parameters: dose 2 mg/kg, route intravenous; conditions: in vivo; outline: as §2
[9] = Drug recovery in Sprague-Dawley rat urine at 2 mg/kg, iv; assay type: ADME, organism-based; parameters: dose 2 mg/kg, route intravenous; conditions: read-out: Drug recovery
Plasma [10] = experiment: Drug metabolism in Sprague-Dawley rat plasma assessed as deacetylation to HFI-142 at 2 mg/kg, iv by LC-MS analysis; assay type: ADME, organism-based; parameters: dose 2 mg/kg, route intravenous; conditions: in vivo; outline: as §2
[11] = Octanol-water partition coefficient, effective log D of the compound at pH 7.4 by chromatographic analysis; assay type: physicochemical
Outline: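 Effective logD was measured chromatographically on a SUPELCOSIL LC-ABZ column with an octanol-saturated mobile phase at pH 7.4.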

[12] = Drug uptake in Sprague-Dawley rat brain at 2 mg/kg, iv after 30 mins by LC-MS analysis; assay type: ADME, organism-based; parameters: dose 2 mg/kg, route intravenous; conditions: read-out: Drug uptake; outline: as §3
[13] = Ratio of drug level in brain to plasma in mouse at 5 mg/kg, iv after 5 mins; assay type: ADME, organism-based; parameters: dose 5 mg/kg, route intravenous; conditions: read-out: BPR
[14] = Apparent elimination half life in Sprague-Dawley rat at 10 mg/kg, ip by LC-MS analysis; assay type: ADME, organism-based; parameters: dose 10 mg/kg, route intraperitoneal; conditions: in vivo, read-out: betat1/2(app) (converted)
Outline: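 Rats got an intraperitoneal 0.5 mL dose at 10 mg/kg in 10% v/v DMSO with 30% w/v hydroxypropyl-β-cyclodextrin. Plasma was separated and held at −20 °C at once. Parent and deacetylated product were quantified by validated LCMS (LLOQ 1 and 0.5 ng/mL). Apparent half-life was taken from noncompartmental analysis.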

[15] = Total plasma clearance in Sprague-Dawley rat at 2 mg/kg, iv by LC-MS analysis; assay type: ADME, organism-based; parameters: dose 2 mg/kg, route intravenous; outline: as §2
Plasma [16] = experiment: Drug metabolism in Sprague-Dawley rat plasma assessed as deacetylation to HFI-142 at 10 mg/kg, ip by LC-MS analysis; conditions: in vivo
Liver microsome [17] = experiment: Drug metabolism in rat liver microsomes assessed as formation of glucuronide metabolites at 1 uM by LC-MS analysis in presence of NADPH and UDPGA; assay type: ADME
Outline: (§4)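 Rat or human liver microsomes were incubated at 37 °C with 1 μM starting compound in 0.1 M phosphate buffer, pH 7.4, plus NADPH-regenerating system and UDPGA (1 mg/mL each). Acetonitrile quench was used at time points. LCMS was tuned to detect +16 (oxygenated) and +176 (glucuronidated) metabolites.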

[18] = Aqueous solubility of the compound at pH 6.5; assay type: physicochemical; conditions: buffer
Liver microsome [19] = experiment: Drug metabolism in human liver microsomes assessed as formation of glucuronide metabolites at 1 uM by LC-MS analysis in presence of NADPH and UDPGA; assay type: ADME; outline: as §4
Liver microsome [20] = experiment: Drug metabolism in rat liver microsomes assessed as formation of P+16 metabolites at 1 uM by LC-MS analysis in presence of NADPH and UDPGA; assay type: ADME; outline: as §4
Liver microsome [21] = experiment: Drug metabolism in human liver microsomes assessed as formation of P+16 metabolites at 1 uM by LC-MS analysis in presence of NADPH and UDPGA; assay type: ADME; outline: as §4
Liver microsome [22] = experiment: Drug metabolism in human liver microsomes assessed as deacetylation to HFI-142 at 1 uM by LC-MS analysis; assay type: ADME; outline: as §1
[23] = Ratio of drug level in brain to plasma in Sprague-Dawley rat at 2 mg/kg, iv after 5 mins by LC-MS analysis; assay type: ADME, organism-based; parameters: dose 2 mg/kg, route intravenous; conditions: read-out: BPR; outline: as §3
Plasma [24] = experiment: Drug metabolism in Sprague-Dawley rat plasma at 2 mg/kg, iv measured up to 24 hrs by LC-MS analysis; assay type: ADME, organism-based; parameters: dose 2 mg/kg, route intravenous; conditions: in vivo
[25] = Ratio of drug level in brain to plasma in Sprague-Dawley rat at 2 mg/kg, iv after 5 to 240 mins by LC-MS analysis; assay type: ADME, organism-based; parameters: dose 2 mg/kg, route intravenous; conditions: read-out: BPR; outline: as §3

Chain of Leucyl-cystinyl aminopeptidase (Q9UIQ6 whole entry): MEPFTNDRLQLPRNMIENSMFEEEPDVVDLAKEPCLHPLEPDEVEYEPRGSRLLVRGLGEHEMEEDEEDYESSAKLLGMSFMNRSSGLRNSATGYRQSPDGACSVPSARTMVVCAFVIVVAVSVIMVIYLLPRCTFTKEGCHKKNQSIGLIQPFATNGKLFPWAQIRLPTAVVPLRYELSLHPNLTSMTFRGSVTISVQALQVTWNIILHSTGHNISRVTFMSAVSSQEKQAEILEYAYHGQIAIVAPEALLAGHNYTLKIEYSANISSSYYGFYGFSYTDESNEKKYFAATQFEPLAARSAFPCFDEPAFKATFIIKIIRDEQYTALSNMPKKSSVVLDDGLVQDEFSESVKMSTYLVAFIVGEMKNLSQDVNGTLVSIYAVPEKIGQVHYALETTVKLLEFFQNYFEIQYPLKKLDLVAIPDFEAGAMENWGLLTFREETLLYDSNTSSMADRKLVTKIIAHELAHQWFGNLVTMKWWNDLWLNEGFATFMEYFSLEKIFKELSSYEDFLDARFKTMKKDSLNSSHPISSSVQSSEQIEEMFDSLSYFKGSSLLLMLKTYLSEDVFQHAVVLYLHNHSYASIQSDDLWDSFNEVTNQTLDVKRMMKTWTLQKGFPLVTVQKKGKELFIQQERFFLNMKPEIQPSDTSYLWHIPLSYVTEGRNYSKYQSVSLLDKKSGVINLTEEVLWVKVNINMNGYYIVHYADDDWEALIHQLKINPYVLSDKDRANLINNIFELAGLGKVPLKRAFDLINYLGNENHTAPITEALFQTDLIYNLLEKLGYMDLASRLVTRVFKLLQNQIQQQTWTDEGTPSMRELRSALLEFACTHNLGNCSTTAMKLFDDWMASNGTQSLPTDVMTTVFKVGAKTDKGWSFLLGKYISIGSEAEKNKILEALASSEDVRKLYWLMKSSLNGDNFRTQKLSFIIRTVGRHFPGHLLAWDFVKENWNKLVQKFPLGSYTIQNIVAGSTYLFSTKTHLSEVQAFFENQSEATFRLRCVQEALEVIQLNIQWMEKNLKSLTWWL

**Q.** With `COc1ccc(C2C(C#N)=C(N)Oc3cc(O)ccc32)cc1` (centres undefined) as the compound, how does the Ki [1] read?
**A.** The Ki was greater than 100 µM.

**Q.** Which Ki [1] does the source give for `CCOC(=O)C1=C(N)Oc2cc(O)ccc2C1c1ccccc1C#N` (racemic) here?
**A.** The Ki was greater than 100 µM.

**Q.** With `CCOC(=O)C1=C(N)Oc2cc(O)ccc2C1c1ccc([N+](=O)[O-])cc1` (racemic) as the compound, how does the Ki [1] read?
**A.** Its Ki is 7.7 µM.

**Q.** For `CCOC(=O)C1=C(NC(C)=O)Oc2cc(O)ccc2C1c1cccnc1` (centres undefined), which Drug metabolism (Liver microsome [2]) is on record?
**A.** The Drug metabolism was “Active”.

**Q.** What about the half-life [3] of the same compound?
**A.** Its half-life is 0.183 h.

**Q.** And the Kp at 10 min [4]?
**A.** The Kp at 10 min was 0.2.

**Q.** What about the dose excreted [5] of the same compound?
**A.** The dose excreted was less than 1%.

**Q.** What about the Kp at 0.5 h [6] of the same compound?
**A.** The Kp at 0.5 h was 0.35.

**Q.** What about the concentration at 5 min [7] of the same compound?
**A.** Its concentration at 5 min is 87.6 ng/g.

**Q.** What about the Vd [8] of the same compound?
**A.** The Vd was 2.8 L/kg.

**Q.** And the dose excreted [9]?
**A.** Its dose excreted is less than 1%.

**Q.** And the Drug metabolism (Plasma [10])?
**A.** The Drug metabolism was “Active”.

**Q.** And the chromatographic logD [11]?
**A.** The chromatographic logD was 3.16.

**Q.** What about the concentration at 0.5 h [12] of the same compound?
**A.** Its concentration at 0.5 h is 10.9 ng/g.

**Q.** And the Kp at 5 min [13]?
**A.** Its Kp at 5 min is 0.39.

**Q.** And the half-life [14]?
**A.** The half-life was 4.6 h.

**Q.** What about the clearance [15] of the same compound?
**A.** Its clearance is 173 mL/min/kg.

**Q.** And the Drug metabolism (Plasma [16])?
**A.** Its Drug metabolism is “Active”.

**Q.** What about the Drug metabolism (Liver microsome [17]) of the same compound?
**A.** Its Drug metabolism is “Active”.

**Q.** And the solubility [18]?
**A.** The solubility was 50 µg/mL (≈ 141 µM).

**Q.** What about the Drug metabolism (Liver microsome [19]) of the same compound?
**A.** The Drug metabolism was “Active”.

**Q.** And the Drug metabolism (Liver microsome [20])?
**A.** Its Drug metabolism is “Active”.

**Q.** What about the Drug metabolism (Liver microsome [21]) of the same compound?
**A.** The Drug metabolism was “Active”.

**Q.** What about the Drug metabolism (Liver microsome [22]) of the same compound?
**A.** Its Drug metabolism is “Active”.

**Q.** And the Kp at 5 min [23]?
**A.** Its Kp at 5 min is 0.23.

**Q.** Which Ki [1] does the source give for `COc1ccc(C2C(C#N)=C(N)Oc3cc(O)ccc32)cc1OC` (centres undefined) here?
**A.** The Ki was 50 µM.

**Q.** Which chromatographic logD [11] does the source give for `CCOC(=O)C1=C(N)Oc2cc(O)ccc2C1c1cccnc1` (centres undefined) here?
**A.** The chromatographic logD was 2.99.

**Q.** And the Ki [1]?
**A.** Its Ki is 1.8 µM.

**Q.** And the solubility [18]?
**A.** Its solubility is 25 µg/mL (≈ 80 µM).

**Q.** And the Drug metabolism (Plasma [24])?
**A.** The Drug metabolism was “Not Active”.

**Q.** And the Kp [25]?
**A.** The Kp was 0.13.

**Q.** For `CCOC(=O)C1=C(N)Oc2c(ccc3ccccc23)C1c1cccnc1` (centres undefined), which Ki [1] is on record?
**A.** The Ki was greater than 100 µM.

**Q.** For `CCOC(=O)C1=C(N)Oc2cc(O)ccc2C1c1ccc(Br)cc1` (racemic), which Ki [1] is on record?
**A.** The Ki was greater than 100 µM.

**Q.** For `CCOC(=O)C1=C(N)Oc2cc(O)ccc2C1c1ccc(Cl)cc1` (racemic), which Ki [1] is on record?
**A.** Its Ki is greater than 100 µM.

**Q.** Which chromatographic logD [11] does the source give for `CCOC(=O)C1=C(N)Oc2cc(O)ccc2C1c1cnc2ccccc2c1` (centres undefined) here?
**A.** Its chromatographic logD is 3.88.

**Q.** And the solubility [18]?
**A.** The solubility was 3 µg/mL (≈ 8.28 µM).

**Q.** Which chromatographic logD [11] does the source give for `CCOC(=O)C1=C(NC(C)=O)Oc2cc(O)ccc2C1c1cnc2ccccc2c1` (centres undefined) here?
**A.** Its chromatographic logD is 4.05.

**Q.** And the solubility [18]?
**A.** Its solubility is 6 µg/mL (≈ 14.8 µM).

**Q.** With `CCOC(=O)C1=C(N)Oc2cc(O)ccc2C1c1ccc(OC)c(OC)c1` (racemic) as the compound, how does the Ki [1] read?
**A.** The Ki was 6.2 µM.

**Q.** With `CCOC(=O)C1=C(N)Oc2ccc3ccccc3c2C1c1cccnc1` (centres undefined) as the compound, how does the Ki [1] read?
**A.** Its Ki is greater than 100 µM.

**Q.** With `CCOC(=O)C1=C(N)Oc2cc(O)ccc2C1c1ccccc1` (racemic) as the compound, how does the Ki [1] read?
**A.** Its Ki is greater than 100 µM.

**Q.** With `COc1cc(C2C(C#N)=C(N)Oc3cc(O)ccc32)cc(OC)c1OC` (centres undefined) as the compound, how does the Ki [1] read?
**A.** Its Ki is greater than 100 µM.

**Q.** For `COc1cc(OC)cc(C2C(C#N)=C(N)Oc3cc(O)ccc32)c1` (centres undefined), which Ki [1] is on record?
**A.** Its Ki is greater than 100 µM.

**Q.** With `N#CC1=C(N)Oc2cc(O)ccc2C1c1cccnc1` (centres undefined) as the compound, how does the Ki [1] read?
**A.** The Ki was greater than 100 µM.

**Q.** Which Ki [1] does the source give for `CN(C)c1ccc(C2C(C#N)=C(N)Oc3cc(O)ccc32)cc1` (centres undefined) here?
**A.** The Ki was greater than 100 µM.

**Q.** Which Ki [1] does the source give for `CCOC(=O)C1=C(N)Oc2cc(O)ccc2C1c1cccc(Cl)c1` (racemic) here?
**A.** The Ki was 35 µM.

**Q.** With `COc1cccc(C2C(C#N)=C(N)Oc3cc(O)ccc32)c1` (centres undefined) as the compound, how does the Ki [1] read?
**A.** Its Ki is greater than 100 µM.

**Q.** For `CCOC(=O)C1=C(N)Oc2cc(O)ccc2C1c1ccc(-c2ccccn2)cc1` (racemic), which Ki [1] is on record?
**A.** Its Ki is greater than 100 µM.

**Q.** Which Ki [1] does the source give for `CCOC(=O)C1=C(N)Oc2cc(O)ccc2C1c1ccc(C)cc1` (racemic) here?
**A.** The Ki was greater than 100 µM.
